In ChEMBL document CHEMBL1250539, “OGA inhibition by GlcNAc-selenazoline” (Bioorg Med Chem, 2010) one finds Activity, inhibition and Ki data, which are given here for two molecules.

One assay relates to HeLa. In words: Induction of hyper-O-GlcNAc-ylation in human HeLa cells assessed as increase of O-GlcNAc level at 40 uM after 48 hrs Western blotting. It counts as functional, cell-based. In outline:
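HeLa cells seeded at 1.0 × 10^5 per well in DMEM + 10% FBS, ±40 μM inhibitor, 37 °C, 2 days. Washed in PBS, pelleted and lysed with M-PER reagent. Equal protein (20 μg) separated on 10% gel. Western blot with RL2 anti-O-GlcNAc (1:1000) and IR-dye anti-mouse secondary; infrared imaging.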

Assay [1] deals with T1, Beta-hexosaminidase subunit beta (Homo sapiens) (UniProt P07686).
T1 sequence (whole entry): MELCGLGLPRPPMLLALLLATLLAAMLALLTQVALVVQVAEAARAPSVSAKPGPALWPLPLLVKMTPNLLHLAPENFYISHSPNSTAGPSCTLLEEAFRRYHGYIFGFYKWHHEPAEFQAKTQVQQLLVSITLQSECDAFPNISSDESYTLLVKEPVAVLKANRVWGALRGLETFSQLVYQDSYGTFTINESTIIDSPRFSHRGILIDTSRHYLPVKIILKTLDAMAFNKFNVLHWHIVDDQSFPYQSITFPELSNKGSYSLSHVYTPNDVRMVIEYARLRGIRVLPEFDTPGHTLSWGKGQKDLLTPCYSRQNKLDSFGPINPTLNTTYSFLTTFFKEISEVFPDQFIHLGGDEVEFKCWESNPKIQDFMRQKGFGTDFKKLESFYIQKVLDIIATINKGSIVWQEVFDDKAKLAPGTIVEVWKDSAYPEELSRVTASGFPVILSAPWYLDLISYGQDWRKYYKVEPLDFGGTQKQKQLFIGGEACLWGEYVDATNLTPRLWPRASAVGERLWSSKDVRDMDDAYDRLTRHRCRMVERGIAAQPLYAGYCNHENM
In words: Inhibition of human placental lysosomal hexosaminidase B at 5 uM.

In assay [2] the target is RAC-alpha serine/threonine-protein kinase (Mus musculus) (UniProt P31750). As to the kind of experiment: Activation of AKT.
Sequence of RAC-alpha serine/threonine-protein kinase (Mus musculus) (P31750 whole entry, looked up): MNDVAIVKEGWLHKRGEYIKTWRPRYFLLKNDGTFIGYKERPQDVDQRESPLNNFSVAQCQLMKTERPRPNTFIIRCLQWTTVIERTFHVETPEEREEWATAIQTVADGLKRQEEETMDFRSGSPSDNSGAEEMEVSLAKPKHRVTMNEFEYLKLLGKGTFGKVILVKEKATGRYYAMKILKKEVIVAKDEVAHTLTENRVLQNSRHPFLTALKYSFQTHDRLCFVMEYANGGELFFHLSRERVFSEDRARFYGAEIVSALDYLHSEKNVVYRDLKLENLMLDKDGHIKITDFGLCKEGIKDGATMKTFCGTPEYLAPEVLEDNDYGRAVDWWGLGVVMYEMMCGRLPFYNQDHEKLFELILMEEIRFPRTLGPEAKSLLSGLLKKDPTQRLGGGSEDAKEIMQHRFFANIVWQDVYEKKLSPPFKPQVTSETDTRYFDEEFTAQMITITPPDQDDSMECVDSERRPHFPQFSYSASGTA
The target in assay [3] is T2, Beta-hexosaminidase subunit alpha (Homo sapiens) (UniProt P06865).
T2 sequence (whole entry): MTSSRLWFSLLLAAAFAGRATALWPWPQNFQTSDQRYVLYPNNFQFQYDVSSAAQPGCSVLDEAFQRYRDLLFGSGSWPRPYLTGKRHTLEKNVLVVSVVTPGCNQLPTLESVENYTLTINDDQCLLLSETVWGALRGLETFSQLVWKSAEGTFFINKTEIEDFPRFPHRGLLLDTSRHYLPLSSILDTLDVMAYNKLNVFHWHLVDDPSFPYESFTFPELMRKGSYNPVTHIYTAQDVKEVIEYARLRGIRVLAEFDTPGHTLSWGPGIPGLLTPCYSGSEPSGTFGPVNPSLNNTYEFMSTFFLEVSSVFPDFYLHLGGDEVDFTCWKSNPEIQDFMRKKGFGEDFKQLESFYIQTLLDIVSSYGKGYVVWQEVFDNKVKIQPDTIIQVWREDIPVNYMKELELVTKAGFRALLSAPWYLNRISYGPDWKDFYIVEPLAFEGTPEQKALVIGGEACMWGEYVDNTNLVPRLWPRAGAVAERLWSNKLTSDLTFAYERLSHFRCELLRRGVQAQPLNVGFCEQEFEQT
In words: Inhibition of human placental lysosomal hexosaminidase A at 5 uM. In outline: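 Human placental Hex A was incubated with 50 μM fluorescein di(GlcNAc) substrate ± 5 μM inhibitor in 100 mM citrate/phosphate pH 6.5 without GalNAc at 37 °C for 30 min. The reaction was stopped with 0.5 M Na2CO3 and read by fluorescence (ex 485 / em 535 nm). Percent inhibition was taken against activity without inhibitor.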

The next assay deals with 3T3-L1. In words: Effect on GLUT4 level in mouse differentiated 3T3L1 cells. Format: functional, cell-based. In outline: (§1)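 Differentiated 3T3-L1 adipocytes (day 8) were held 16 h in serum-free DMEM with 4 mM glucose, with or without 40 μM inhibitor. They were re-fed and stimulated with 30 nM insulin for 20 min. Surface GLUT4 was photolabeled with 250 μM Bio-ATB-BMPA at 300 nm. Lysate (600 μg) underwent streptavidin pull-down and anti-GLUT4 immunoblotting, and surface GLUT4 was compared with untreated cells.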

Assay [4] addresses 3-phosphoinositide-dependent protein kinase 1 (Mus musculus) (UniProt Q9Z2A0). As to the kind of experiment: Activation of PDK1.
Assay [5] can be described thus: Competitive inhibition of Streptomyces plicatus hexosaminidase.
A further assay concerns HT-29. In words: Induction of hyper-O-GlcNAc-ylation in human HT-29 cells assessed as increase of O-GlcNAc level at 40 uM after 48 hrs Western blotting. It counts as functional, cell-based. In short, it runs like this: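 HT-29 cells seeded at 1.0 × 10^5 per well in McCoy's 5a + 10% FBS, with or without 40 μM inhibitor, 37 °C for 2 days. Lysed in Tris pH 8.0/DTT/Triton X-100 with protease inhibitors and sonicated. 20 μg protein per lane run on 10% SDS gel and blotted. Probed with anti-O-GlcNAc RL2 (1:1000) and IR-dye anti-mouse secondary; infrared imaging.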
In general terms: Immunoblotting shows a protein as a band on a membrane.

The target in assay [6] is T3, Solute carrier family 2, facilitated glucose transporter member 4 (Mus musculus) (UniProt P14142).
T3 sequence (whole entry): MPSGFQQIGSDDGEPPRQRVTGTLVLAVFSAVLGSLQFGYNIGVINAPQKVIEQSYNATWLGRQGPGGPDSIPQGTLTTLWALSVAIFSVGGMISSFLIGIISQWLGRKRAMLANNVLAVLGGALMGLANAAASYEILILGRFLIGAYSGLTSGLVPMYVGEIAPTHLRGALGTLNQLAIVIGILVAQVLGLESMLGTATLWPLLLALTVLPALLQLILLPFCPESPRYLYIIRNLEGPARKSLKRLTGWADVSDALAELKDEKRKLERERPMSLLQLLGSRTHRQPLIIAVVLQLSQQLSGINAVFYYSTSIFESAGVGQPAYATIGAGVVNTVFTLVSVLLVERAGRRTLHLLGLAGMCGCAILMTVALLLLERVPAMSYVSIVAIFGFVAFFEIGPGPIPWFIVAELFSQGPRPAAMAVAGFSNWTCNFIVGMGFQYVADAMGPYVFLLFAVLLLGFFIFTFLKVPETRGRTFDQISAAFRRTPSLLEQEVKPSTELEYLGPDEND
As to the kind of experiment: Inhibition of insulin-induced GLUT4 translocation into plasma membrane of mouse differentiated 3T3L1 cells at 40 uM after 16 hrs by Western blotting relative to control. Particulars: 3T3-L1. In outline: as §1

The next assay deals with T4, Protein O-GlcNAcase (Homo sapiens, UniProt O60502).
T4 sequence (O60502 whole entry): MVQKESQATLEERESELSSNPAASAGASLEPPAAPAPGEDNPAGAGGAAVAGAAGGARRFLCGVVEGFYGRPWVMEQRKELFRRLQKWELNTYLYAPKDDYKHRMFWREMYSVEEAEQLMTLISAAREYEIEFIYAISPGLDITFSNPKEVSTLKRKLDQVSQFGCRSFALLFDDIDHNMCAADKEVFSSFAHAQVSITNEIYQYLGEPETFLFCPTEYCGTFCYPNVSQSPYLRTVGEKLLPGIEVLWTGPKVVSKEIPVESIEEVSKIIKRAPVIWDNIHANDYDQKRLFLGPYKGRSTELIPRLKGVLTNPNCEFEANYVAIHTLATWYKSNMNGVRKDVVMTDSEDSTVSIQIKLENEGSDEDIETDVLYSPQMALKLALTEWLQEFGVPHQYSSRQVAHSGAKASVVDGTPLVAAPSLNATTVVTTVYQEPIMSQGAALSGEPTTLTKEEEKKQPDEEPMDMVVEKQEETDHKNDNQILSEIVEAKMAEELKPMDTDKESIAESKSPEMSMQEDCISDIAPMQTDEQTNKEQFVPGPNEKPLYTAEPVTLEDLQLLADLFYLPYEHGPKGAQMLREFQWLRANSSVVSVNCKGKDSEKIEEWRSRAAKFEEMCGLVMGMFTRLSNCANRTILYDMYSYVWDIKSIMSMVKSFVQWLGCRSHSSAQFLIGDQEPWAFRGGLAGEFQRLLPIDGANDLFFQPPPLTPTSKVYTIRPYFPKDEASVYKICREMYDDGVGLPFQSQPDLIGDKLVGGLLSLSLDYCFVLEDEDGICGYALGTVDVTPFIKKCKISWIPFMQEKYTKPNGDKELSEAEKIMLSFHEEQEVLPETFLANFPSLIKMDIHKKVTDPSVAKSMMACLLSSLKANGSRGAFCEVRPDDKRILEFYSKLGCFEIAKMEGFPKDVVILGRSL
In words: Inhibition of human O-GlcNAcase after 5 mins by Lineweaver-Burke plot analysis.

Calls of active or inactive are those of the source. The calls are words filed in the database; no cut-off is given here.

Sequence of 3-phosphoinositide-dependent protein kinase 1 (Mus musculus) (Q9Z2A0 whole entry, looked up): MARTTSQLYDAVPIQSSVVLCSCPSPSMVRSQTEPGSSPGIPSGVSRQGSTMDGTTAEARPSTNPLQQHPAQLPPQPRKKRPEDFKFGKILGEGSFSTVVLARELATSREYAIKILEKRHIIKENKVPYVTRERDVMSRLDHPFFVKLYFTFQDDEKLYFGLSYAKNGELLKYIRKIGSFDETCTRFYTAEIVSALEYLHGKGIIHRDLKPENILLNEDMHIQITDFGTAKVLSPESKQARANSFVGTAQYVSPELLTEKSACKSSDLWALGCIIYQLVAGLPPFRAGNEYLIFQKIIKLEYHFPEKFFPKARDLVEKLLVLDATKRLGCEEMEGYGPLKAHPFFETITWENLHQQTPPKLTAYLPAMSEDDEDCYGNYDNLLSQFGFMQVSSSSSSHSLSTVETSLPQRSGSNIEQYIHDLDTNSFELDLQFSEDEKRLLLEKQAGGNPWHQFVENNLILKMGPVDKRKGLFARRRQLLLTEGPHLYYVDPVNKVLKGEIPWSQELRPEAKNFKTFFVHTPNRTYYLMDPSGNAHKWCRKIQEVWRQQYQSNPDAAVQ

The term inhibition denotes the change of the read-out against control, counted positive when it falls. What is called Ki is the equilibrium dissociation constant of an inhibitor or competing ligand from its target. For the molecule `CC1=N[C@@H]2[C@@H](O)[C@H](O)[C@@H](CO)O[C@@H]2S1`, the result (with HeLa; in assay [2]; in assay [4]; with HT-29) was Active. For the same molecule, the inhibition entry in [1] and in assay [3] was “Active” each time. The outcome with 3T3-L1 was inactive. In [5], this molecule displayed a Ki of 20 µM. In assay [6], this molecule had an inhibition of 43%.

For `CC1=N[C@@H]2[C@@H](O)[C@H](O)[C@@H](CO)O[C@@H]2[Se]1`, the result (in the assay with HeLa; in assay [2]; in assay [4]; in the assay with HT-29) was Active. For the same molecule, the inhibition result in [1] and in assay [3] was “Active” each time. The result in the assay with 3T3-L1 was inactive. Besides, the results for the Ki (in assay [5]; at Protein O-GlcNAcase) were 170 µM and 0.7 µM, respectively. The inhibition in assay [6] is 16.3%.
